OX1R antag-1: antagonists of human orexin 1 receptor (OX1R); OX1R-expressing cells, FRET antagonist read-out; inhibition, % at 6.6 µM; 330,000 tested, 1.8% active; in the data active means inhibition mostly above about 38%, no sharp cut-off; inactive means mostly below about 40%;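 further: 0% = agonist challenge alone and 100% = reference antagonist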
EP2 antag: human EP2 receptor antagonists, primary screen, TR-FRET cAMP, C6 glioma cells; Prostaglandin E2 receptor EP2 subtype (Homo sapiens), P43116; C6 glioma cells expressing human EP2; cells stimulated with saturating PGE2; 260,000 tested, 0.52% active; inhibition, % at 25 µM;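 active means percent inhibition above 40 after rounding to a whole number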;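 further: rat C6 glioma host cells with rolipram phosphodiesterase inhibitor present; the protocol text gives 20 µM as final concentration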
Target sequence (P43116 whole entry, looked up): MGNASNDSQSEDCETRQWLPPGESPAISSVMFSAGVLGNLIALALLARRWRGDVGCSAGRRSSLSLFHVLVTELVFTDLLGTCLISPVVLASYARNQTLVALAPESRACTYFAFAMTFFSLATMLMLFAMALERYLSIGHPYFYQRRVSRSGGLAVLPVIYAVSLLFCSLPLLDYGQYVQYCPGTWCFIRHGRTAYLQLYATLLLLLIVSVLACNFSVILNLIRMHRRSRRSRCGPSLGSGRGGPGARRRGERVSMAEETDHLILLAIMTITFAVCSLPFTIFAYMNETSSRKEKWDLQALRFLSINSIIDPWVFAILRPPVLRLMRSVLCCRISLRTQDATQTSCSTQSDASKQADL
GPR7 antag: GPR7 receptor antagonists, primary screen, cell-based, fluorescence, single concentration | inhibition, % at 4.4 µM | Neuropeptides B/W receptor type 1 (Homo sapiens), P48145 | 290,000 tested, 1.1% active | GPR7-expressing cells, fluorescence antagonist assay; in the data active means inhibition above about 16%, passing the limit was not always enough;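 further: cells stimulated with the agonist NPW; 0% = agonist with vehicle and 100% = vehicle without agonist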
Target sequence (P48145 whole entry, looked up): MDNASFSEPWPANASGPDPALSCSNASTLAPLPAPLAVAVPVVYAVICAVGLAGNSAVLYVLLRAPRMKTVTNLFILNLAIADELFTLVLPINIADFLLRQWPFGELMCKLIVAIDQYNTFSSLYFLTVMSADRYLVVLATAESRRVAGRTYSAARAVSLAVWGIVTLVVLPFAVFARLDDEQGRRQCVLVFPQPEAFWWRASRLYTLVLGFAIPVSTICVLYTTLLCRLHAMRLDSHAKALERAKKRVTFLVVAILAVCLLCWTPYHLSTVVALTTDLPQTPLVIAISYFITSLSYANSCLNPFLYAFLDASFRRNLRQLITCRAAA
OX1R antag-2: OX1R (HCRTR1) antagonists, primary screen, fluorescence, CHO/OX1R cells, Fluo-8 calcium, orexin A | inhibition, % at 5 µM | Fluo-8 calcium fluorescence | Orexin/Hypocretin receptor type 1 (Homo sapiens), O43613 | 330,000 tested, 0.43% active | AID 434989, 2010;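 active means inhibition above its plate's threshold, mean inhibition of all tested compounds on the plate plus 3 SD, cut at about 37% in these data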;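 further: 0% = orexin A challenge wells and 100% = SB-334867-A antagonist wells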
EP2 mod: EP2 receptor modulators, cAMP readout, primary screen, cell-based, HTRF cAMP, PGE2 stimulation; 260,000 tested, 0.83% active; EP2-expressing cells, cAMP HTRF FRET, PGE2 co-stimulation; induction, % at 25 µM; Prostaglandin E2 receptor EP2 subtype (Homo sapiens), P43116;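 active means compounds whose cAMP rise, as percent of the full-agonist control response, exceeds 60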;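 further: rat C6 glioma line stably carrying human EP2 under a CMV promoter; the protocol text gives 20 µM as final concentration; 100% = response of wells given 1 µM PGE2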
CHO parental Ca: ATP-evoked calcium signal inhibitors, parental CHO, primary screen, counter-screen for OX1R antagonist project, cell-based, fluorescence, Fluo-8 calcium dye; parental CHO-K1, ATP-induced calcium, Fluo-8 fluorescence; inhibition, % at 5.6 µM; 330,000 tested, 0.63% active; AID 463079, 2010;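 active means inhibition above that plate's mean sample inhibition plus 3 SD, cut at about 26% in these data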;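 further: 0% = ATP-challenged DMSO wells and 100% = DMSO wells without ATP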
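Test system: untransfected parental CHO cell line; also added: ATP stimulus; dosing: 5.6 µM, single dose; signal: calcium-sensitive Fluo-8 fluorescence; measure: percent inhibition of ATP-evoked calcium rise, normalized to controls; benchmarks: low control ATP plus DMSO, high control DMSO only; replication: one well per compound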
Numbers without * were called inactive; . = no result shown; ! = not active in a repeat. A selection: hits, their analogues and other compounds. The true share with any hit is near 3.7%.

SMILES	OX1R antag-1	EP2 antag	GPR7 antag	OX1R antag-2	EP2 mod	CHO parental Ca
Cc1nc(-c2ccccn2)sc1C(=O)Nc1ccc(Cl)c(Cl)c1	25.5	52.4*	-4.4	-11.1	-31.4	-30.9
COc1ccc(CC(=O)Nc2cccc(C(=O)Nc3nccs3)c2)cc1OC	.	5.4	.	.	-55.3	.
Cc1nc2cc(O)ccc2n1C	8.2	8.5	-0.8	-9.6	5.0	5.1
CC(C)OC(=O)NCCOC(=O)Nc1cccc(Cl)c1	59.4	10.5	-4.8	48.2*	-47.8	36.5*
CCCCCCCCCCCCCCCC[N+](C)(C)CCN(Cc1ccc(OC)cc1)c1ncccn1	6.6	.	.	46.2*	.	64.2*
Oc1ccc(Cc2nccc3cc(O)c(O)cc23)cc1O	.	52.9*	.	.	-8.4	.
CCn1c(=O)c(C(=O)NCc2ccc(OC)c(OC)c2)c(O)c2ccccc21	15.9	9.8	-3.3	-18.0	60.7*!	-26.1
COc1ccc(CCNC(=O)Cc2ccc([N+](=O)[O-])cc2)cc1OC	4.6	5.3	-8.9	-9.8	11.2	-12.4
O=C1/C(=C/c2cccc3ccccc23)CCCc2ccccc21	30.6	.	-16.5	-39.7	61.1*	-21.4
COc1ccc(C(=O)N(CCCO)Cc2cc3c(C)ccc(C)c3[nH]c2=O)cc1OC	.	9.5	-11.2	.	1.6	.
CC1CCN(C(=O)COC(=O)c2ccc([N+](=O)[O-])o2)CC1	41.7*	.	.	-4.7	.	-3.0
Cc1cc(-n2ccc(=O)[nH]c2=O)nc(-c2ccccc2)n1	0.8	5.5	-9.6	-12.2	38.7	-3.0
CC(=O)NCc1ccc(-c2csc(-c3cccs3)n2)cc1	62.7*	.	1.0	-14.3	.	-9.3
CCOC(=O)c1ccccc1OC(=O)CS(=O)c1ccccc1[N+](=O)[O-] (centres undefined)	67.5	21.8	-1.5	-22.5	-12.7	-7.0
COCCCNC(=O)c1c(NC(=O)c2ccccc2)sc2c1CCCC2	.	11.4	.	.	65.1*	.
Cc1cc(=O)c2c(O)c(O)ccc2o1	3.6	10.0	-12.1	-1.9	1.1	-2.4
c1ccc(CSc2nnc(-c3cccs3)n2Cc2ccco2)cc1	28.8	1.7	7.8	-18.2	17.5	-6.4
COC(=O)c1ccc(C2C(C(=O)OC(C)C)=C(N)OC3=C2C(=O)CC(C)(C)C3)cc1 (centres undefined)	.	3.1	.	.	65.5*	.
CCCn1c(=O)c(C(=O)NCCc2ccccc2)c(O)c2ccccc21	29.0	.	-9.2	-28.3	.	-15.5
Brc1ccc2c(c1)OCCOCCOc1cc(Br)ccc1OCCOCCOCCO2	4.8	8.8	24.2	71.5*	10.1	57.0*
CN(CCC(=O)O)S(=O)(=O)c1ccccc1	.	12.8	.	.	6.6	.
c1csc(C2Nc3cccc4cccc(c34)N2)c1	26.2	11.3	-1.5	-14.1	-10.2	-10.6
C=CCc1ccc(O)c(-c2cc(CC=C)ccc2O)c1	3.1	6.0	-13.9	46.9*	32.1	40.2*
CCn1c(=O)c(C(=O)NNC(=O)c2cccc(Cl)c2)c(O)c2ccccc21	27.5	.	-17.9	98.3*	.	94.6*
CSc1oc(-c2ccccc2)nc1S(=O)(=O)c1ccc(C)cc1	15.7	3.4	-7.5	-26.5	40.6	28.7*
SMILES	OX1R antag-1	EP2 antag	GPR7 antag	OX1R antag-2	EP2 mod	CHO parental Ca
Cc1ccc(-c2csc(NC(=O)c3c(C)noc3C)n2)cc1C	32.2*	.	.	24.4	.	2.0
CC(C)N(C(=O)Cn1c(-c2ccccc2Cl)nc2ccccc21)c1ccccc1	23.7	4.0	8.9	-15.1	8.6	-16.7
COc1ccc(C)cc1S(=O)(=O)N1CCC(C(=O)N2CCOCC2)CC1	5.1	6.6	-13.8	-3.3	0.0	-9.6
CCCNc1nc2c(c(=O)n(C)c(=O)n2C)n1Cc1ccc(F)cc1	4.3	9.3	-4.3	-18.5	21.5	3.8
COc1ccc(Br)cc1/C=N/NC(=O)c1ccc(OC)c(OC)c1	43.4*	6.2	1.4	-16.1	-75.2	-2.0
Cc1ccc(C)c(NC(=O)CN(C)C(=O)Cc2coc3cc(C)c(C)cc23)c1	22.6	.	.	-14.8	.	-11.6
COc1ccc(CN(C)C(=O)c2cnc(C)cn2)c(OC)c1OC	7.3	.	-15.5	-2.1	.	-12.8
CCCn1c(SCC(=O)N2C(C)CCCC2C)nnc1-c1cccnc1 (centres undefined)	.	7.5	.	.	7.8	.
O=C(OCC(=O)N1CCC(c2ccccc2)=N1)c1ccc(Cl)s1	33.7*	.	.	33.5	.	-16.2
Cc1ccc(NC(=O)CSc2nc(N)cc(N)n2)cc1S(=O)(=O)N1CCOCC1	14.3	8.2	20.0*	-19.1	-9.4	-3.3
CCOC(=O)C1CCN(C(=O)c2ccc(OCC(=O)Nc3cccc(C(F)(F)F)c3)c(OC)c2)CC1	14.5	.	.	44.6*	.	44.6*
O=C(c1ccc2c(c1)OCO2)N1CCC(Cc2ccccc2)CC1	11.1	10.2	18.8*	-4.5	-13.0	16.0
COc1ccc(NC(=O)c2ccco2)cc1NC(=O)c1cc(Cl)ccc1Cl	.	2.4	.	.	-23.8	.
Cc1c(-c2nnc(-c3ccc(C(F)(F)F)cc3)o2)cnn1-c1ccccc1	7.3	15.0	0.0	-7.3	0.8	2.2
CCN(CC)CCNC(=O)CCc1nnc2ccc(N3CCC(C)CC3)nn12	11.6	.	1.8	0.0	.	1.1
O=C(Nc1ccccc1)OCCNC(=O)c1cccc(Cl)c1	16.6	5.3	6.5	-10.8	-8.2	-11.9
COc1ccccc1NC(=O)c1cccc(S(=O)(=O)N2CCN(Cc3ccccc3)CC2)c1	24.4	.	.	-33.2	.	-19.1
O=C(Cn1cnc2c(nnn2Cc2ccccc2F)c1=O)OCc1ccccc1	10.1	.	24.5	68.5*	7.5	79.5*
COc1ccc(Br)cc1CN(C)CC(=O)NCCc1ccccc1	11.5	5.3	5.4	-31.1	24.8	-16.9
O=C(O)CCNC(=O)OCC1c2ccccc2-c2ccccc21	-10.1	.	-13.9	11.5	.	-0.1
CCc1cccc2c(C(=O)COC(=O)/C=C/c3ccccc3OC)c[nH]c12	63.1*	6.8	-7.4	-5.1	-5.2	-14.5
S=C(NCc1ccc2c(c1)OCO2)Nc1ccc2nsnc2c1	39.8	32.0	7.8	53.1*	-106.5	32.1
